Source: ChEMBL document CHEMBL3352184, “6-Deoxy-13-hydroxy-8,11-dione-dihydrogranaticin B, an intermediate in granaticin biosynthesis, from Streptomyces sp. CPCC 200532” (J Nat Prod, 2014)
The source made the active and inactive calls. The calls are words filed in the database; no cut-off is given here.

Experiments:
[1] = tested on: HepG2; assay: Cytotoxicity against human HepG2 cells by MTT assay; format: functional, cell-based
Summary of the method: (§1)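 MTT read-out on cancer cell lines exposed to a series of concentrations per compound (ranges spanning roughly 0.6–372.1 μM); compounds dissolved in DMSO, final DMSO 0.1%.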

[2] = tested on: Bacillus subtilis; assay: Antibacterial activity against Bacillus subtilis CMCC 63501 after 16 to 18 hrs by filter paper disk assay; format: functional, organism-based
[3] = Cytotoxicity against human HCT116 cells by MTT assay; format: functional, cell-based; conditions: HCT-116; summary of the method: as §1
[4] = tested on: A549; assay: Cytotoxicity against human A549 cells by MTT assay; format: functional, cell-based; summary of the method: as §1
[5] = tested on: HeLa; assay: Cytotoxicity against human HeLa cells by MTT assay; format: functional, cell-based; summary of the method: as §1

Compound	IC50 [1] [µM]	Activity [2]	IC50 [3] [µM]	IC50 [4] [µM]	IC50 [5] [µM]
C[C@@H]1O[C@H]2CC(=O)O[C@H]2C2=C1C(=O)c1c(O)c3c(c(O)c1C2=O)[C@H]1C[C@@H](O[C@H]2CC[C@H](O)[C@H](C)O2)[C@@]3(O)[C@@H](C)O1 [GRANATICIN B]	5.8	Active	14.8	1.9	1.6
C[C@@H]1O[C@@H](CC(=O)O)Cc2cc3c(c(O)c21)C(=O)C1=C(C3=O)[C@H]2C[C@@H](O[C@H]3CC[C@H](O)[C@H](C)O3)[C@@]1(O)[C@@H](C)O2	18.8	–	13.1	37.6	20.2
C[C@@H]1O[C@@H](CC(=O)O)CC2=C1C(=O)c1c(O)c3c(c(O)c1C2=O)[C@H]1C[C@@H](O[C@H]2CC[C@H](O)[C@H](C)O2)[C@@]3(O)[C@@H](C)O1	–	Active	–	–	–
C[C@@H]1O[C@H]2CC(=O)O[C@H]2C2=C1C(=O)c1c(O)c3c(c(O)c1C2=O)[C@H]1C[C@@H](O)[C@]3(O)[C@@H](C)O1	6.6	–	11	1.3	0.7
C[C@@H]1O[C@@H](CC(=O)O)Cc2cc3c(c(O)c21)C(=O)C1=C(C3=O)[C@H]2C[C@@H](O)[C@@]1(O)[C@@H](C)O2	148	–	179	197	297
